Source: ChEMBL document CHEMBL1135646, “In vitro photodynamic properties of chalcogenopyrylium analogues of the thiopyrylium antitumor agent AA1” (J Med Chem, 2002)

Tests used:
[1] = Distribution coefficient between octanol and phosphate buffer at pH6.0; format: physicochemical; settings: pH 6
How it was run: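 Shake-flask partitioning between n-octanol and pH 6 phosphate buffer as the aqueous phase. Mixing for 3–5 min, then 1 h settling, with equilibration at 23 °C. Each phase is quantified by UV–visible spectrophotometry, and the result is reported as log P.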

[2] = tested on: Colon 26; experiment: Effective concentration evaluated in light induced toxicity toward COLO-26, murine colon carcinoma cell line after irradiation with 15 J/cm**2 of 360-800nm light; format: functional, cell-based; settings: Mus musculus, Colon 26, light or radiation study
How it was run: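 Colo-26 cells in RPMI 1640 with 10% FCS are seeded at 5×10^3 cells/well the evening before. Cells are washed with PBS and given dye in HBSS with 1% FCS for 2 h at 37 °C. After a wash, irradiation in PBS with 1% FCS uses filtered 360–800-nm tungsten-halogen light to 15 J cm⁻². Growth medium is added and cells are held 24 h. MTT read-out; EC50 is the concentration giving 50% cell kill.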

[3] = compound evaluated for dark induced toxicity toward COLO-26, murine colon carcinoma cell line; format: cell-based; settings: mouse, COLO-26 (Colon 26) murine colon carcinoma cells; read-out: LD50 (the source's name)
How it was run: (§1)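 Colo-26 murine colon carcinoma cells were grown in RPMI 1640 with 10% FCS at 37 °C, 5% CO2, and plated at 5×10^3 cells/well the evening before. After two PBS washes, they took dye at various concentrations in HBSS with 1% FCS at 37 °C. They were then washed, left unirradiated, given growth medium, and kept 24 h. Survival was read by MTT, and LD50 is the 50% kill concentration.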

[4] = Ratio of LD50 value to that of EC50 value.; format: functional
[5] = Lethal dose evaluated in dark induced toxicity toward COLO-26, murine colon carcinoma cell line; settings: mouse, COLO-26 (Colon 26) murine colon carcinoma cells; read-out: LD50 (the source's name); how it was run: as §1

| Structure (SMILES) | logD [1] | EC50 [2] [nM] | CC50 [3] [nM] | Ratio [4] | CC50 [5] [nM] |
| --- | --- | --- | --- | --- | --- |
| c1cc(N2CCOCC2)ccc1-c1cc(-c2ccc(N3CCOCC3)cc2)[se+]c(-c2ccc(N3CCOCC3)cc2)c1 | 1.2 | 800 | 7200 | 9 | – |
| Nc1ccc(-c2cc(-c3ccccc3)cc(-c3ccc(N4CCOCC4)cc3)[te+]2)cc1 | 1 | – | 70 | – | – |
| Nc1ccc(-c2cc(-c3ccccc3)cc(-c3ccc(N4CCOCC4)cc3)[se+]2)cc1 | 0.9 | – | 900 | – | – |
| CN(C)c1ccc(-c2cc(-c3ccccc3)cc(-c3ccc(N)cc3)[se+]2)cc1 | 1.3 | – | 400 | – | – |
| CN(C)c1ccc(-c2cc(-c3ccc(N(C)C)cc3)[s+]c(-c3ccc(N(C)C)cc3)c2)cc1 | 2.2 | 200 | 500 | 2.5 | – |
| CN(C)c1ccc(-c2cc(-c3ccc(N)cc3)[se+]c(-c3ccc(N)cc3)c2)cc1 | 1.7 | 370 | 1400 | 3.8 | – |
| Nc1ccc(-c2cc(-c3ccc(N4CCOCC4)cc3)cc(-c3ccc(N)cc3)[se+]2)cc1 | 1.5 | 1200 | 3800 | 3.2 | – |
| CN(C)c1ccc(-c2cc(-c3ccc(N)cc3)[se+]c(-c3ccc(N4CCOCC4)cc3)c2)cc1 | 1 | 70 | 1500 | 21 | – |
| Nc1ccc(-c2cc(-c3ccc(N4CCOCC4)cc3)cc(-c3ccc(N)cc3)[te+]2)cc1 | 1.9 | – | 1400 | – | – |
| Nc1ccc(-c2cc(-c3ccc(N4CCOCC4)cc3)cc(-c3ccc(N)cc3)[s+]2)cc1 | 1.8 | – | 800 | – | – |
| CN(C)c1ccc(-c2cc(-c3ccc(N)cc3)[s+]c(-c3ccc(N)cc3)c2)cc1 | 1.9 | – | 100 | – | – |
| CN(C)c1ccc(-c2cc(-c3ccccc3)[s+]c(-c3ccc(N)cc3)c2)cc1 | 1.3 | – | 70 | – | – |
| Nc1ccc(-c2cc(-c3ccc(N4CCOCC4)cc3)cc(-c3ccccc3)[se+]2)cc1 | 1.2 | – | 6500 | – | – |
| Nc1ccc(-c2cc(-c3ccc(N4CCOCC4)cc3)cc(-c3ccc(N4CCOCC4)cc3)[s+]2)cc1 | 1.3 | 2000 | 66000 | 33 | – |
| Nc1ccc(-c2cc(-c3ccccc3)cc(-c3ccc(N4CCOCC4)cc3)[s+]2)cc1 | 1.1 | – | 1800 | – | – |
| CN(C)c1ccc(-c2cc(-c3ccc(N)cc3)[s+]c(-c3ccc(N4CCOCC4)cc3)c2)cc1 | 0.9 | – | 900 | – | – |
| Nc1ccc(-c2cc(-c3ccc(N4CCOCC4)cc3)cc(-c3ccc(N4CCOCC4)cc3)[te+]2)cc1 | 1.6 | 600 | 800 | 1.3 | – |
| CN(C)c1ccc(-c2cc(-c3ccc(N(C)C)cc3)[se+]c(-c3ccc(N(C)C)cc3)c2)cc1 | 2.2 | 300 | 500 | 1.7 | – |
| CN(C)c1ccc(-c2cc(-c3ccccc3)[te+]c(-c3ccc(N)cc3)c2)cc1 | 1.9 | – | 600 | – | – |
| Nc1ccc(-c2cc(-c3ccc(N4CCOCC4)cc3)cc(-c3ccc(N4CCOCC4)cc3)[se+]2)cc1 | 1.2 | 1900 | 6900 | 3.6 | – |
| CN(C)c1ccc(-c2cc(-c3ccccc3)[se+]c(-c3ccc(N)cc3)c2)cc1 | 1.2 | 200 | 2600 | 13 | – |
| CN(C)c1ccc(-c2cc(-c3ccc(N)cc3)[te+]c(-c3ccc(N)cc3)c2)cc1 | 2 | – | 500 | – | – |
| CN(C)c1ccc(-c2cc(-c3ccc(N)cc3)[te+]c(-c3ccc(N4CCOCC4)cc3)c2)cc1 | 1 | – | – | – | 500 |
